According to ChEMBL document CHEMBL1135732, “Synthesis and antitumor activity of several new analogues of penclomedine and its metabolites” (2002):

Experiments:
Mus musculus [1] = species: Mus musculus; assay: Tumor growth delay in comparison vehicle-treated control, difference in the median time poststaging for tumors of the treated (T) group to double twice in mass compared to the median of the control (C) group ce; assay type: functional
Method in brief: (§1)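 MX-1 human breast tumor (NCI repository), fragments of 30–40 mg from in vivo passage implanted subcutaneously in the axillary region. Groups of five mice dosed ip for 5 days once tumors reached about 300 mg, with compound as a suspension in aqueous hydroxypropyl cellulose. Tumors were caliper-measured in two dimensions twice weekly and converted to mass. Growth delay T−C was the difference in median time to two doublings versus vehicle controls. Regressions and tumor-free survivors were also recorded. The study ended when controls reached 1 g.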

Mus musculus [2] = assay: In vivo optimal (ip) dosage (<LD10) against subcutaneously implanted human mammary tumor xenograft MX-1 on a five-successive day schedule in Athymic NCr-nu/nu mice; assay type: functional
Method in brief: (§2)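 Human MX-1 breast tumor fragments (30–40 mg) from in vivo passage implanted subcutaneously in the axillary region. Dosing ip as a suspension in aqueous hydroxypropyl cellulose, once daily for 5 days, beginning when tumors reached about 300 mg. Groups of five mice. Tumors caliper-measured in two dimensions twice weekly and converted to mass. Study ended when control tumors reached 1 g.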

Mus musculus [3] = species: Mus musculus; assay: Number of tumor-free survivors in a group of five mice; assay type: functional; method in brief: as §2
Mus musculus [4] = assay: In vivo optimal (ip) dosage (<LD10) against subcutaneously implanted human mammary tumor xenograft MX-1 on a five-successive day schedule in Athymic NCr-nu/nu mice; Toxic; assay type: functional, organism-based; method in brief: as §1

| Structure (SMILES) | T-C (Mus musculus [1]) | Optimal dosage (Mus musculus [2]) | Tumor-free (Mus musculus [3]) | Optimal dosage (Mus musculus [4]) |
| --- | --- | --- | --- | --- |
| CCOc1nc(C(Cl)(Cl)Cl)c(Cl)c(O)c1Cl | 5.2 days | 60 mg kg-1 dose-1 day-1 | 0 survivors/total |  |
| COc1c(Cl)c(Oc2ccccc2)nc(C(Cl)(Cl)Cl)c1Cl | 2.3 days | 135 mg kg-1 dose-1 day-1 | 0 survivors/total |  |
| Oc1nc(C(Cl)(Cl)Cl)c(Cl)c(O)c1Cl | -0.5 days | 40 mg kg-1 dose-1 day-1 | 0 survivors/total |  |
| COc1c(Cl)c(C(Cl)(Cl)Cl)nc(C(Cl)(Cl)Cl)c1Cl | -0.8 days | 135 mg kg-1 dose-1 day-1 | 0 survivors/total |  |
| CCCCOc1nc(C(Cl)(Cl)Cl)c(Cl)c(OC)c1Cl | -0.8 days | 135 mg kg-1 dose-1 day-1 | 0 survivors/total |  |
| Clc1c(Oc2ccccc2)nc(C(Cl)(Cl)Cl)c(Cl)c1Oc1ccccc1 | 0.2 days | 135 mg kg-1 dose-1 day-1 | 0 survivors/total |  |
| COc1c(Cl)c(O)nc(C(Cl)(Cl)Cl)c1Cl | 0.8 days | 135 mg kg-1 dose-1 day-1 | 0 survivors/total |  |
| CCCCOc1nc(C(Cl)(Cl)Cl)c(Cl)c(OCCCC)c1Cl | -0.6 days | 135 mg kg-1 dose-1 day-1 | 0 survivors/total |  |
| CCOc1nc(C(Cl)(Cl)Cl)c(Cl)c(OC(=O)COC)c1Cl | 17.8 days | 135 mg kg-1 dose-1 day-1 | 0 survivors/total |  |
| CCOc1nc(C(Cl)(Cl)Cl)c(Cl)c(OCC)c1Cl | >41 days | 135 mg kg-1 dose-1 day-1 | 4 survivors/total |  |
| COc1nc(C(Cl)(Cl)Cl)c(Cl)c(OC(C)C)c1Cl | >35.2 days | 60 mg kg-1 dose-1 day-1 | 2 survivors/total |  |
| COc1nc(C(Cl)(Cl)Cl)c(Cl)c(O)c1Cl | >37.2 days | 90 mg kg-1 dose-1 day-1 | 3 survivors/total |  |
| CC(C)Oc1nc(C(Cl)(Cl)Cl)c(Cl)c(OC(C)C)c1Cl | -0.7 days | 135 mg kg-1 dose-1 day-1 | 0 survivors/total |  |
| CCOc1nc(C(Cl)(Cl)Cl)c(Cl)c(OC(C)=O)c1Cl | 1.4 days | 90 mg kg-1 dose-1 day-1 | 0 survivors/total |  |
| CCOc1nc(C(Cl)(Cl)Cl)c(Cl)c(OC)c1Cl | >38.6 days | 200 mg kg-1 dose-1 day-1 | 2 survivors/total |  |
| Oc1c(Cl)c(Cl)nc(C(Cl)(Cl)Cl)c1Cl | 2 days | 50 mg kg-1 dose-1 day-1 | 0 survivors/total |  |
| CC(=O)Oc1c(Cl)c(Cl)nc(C(Cl)(Cl)Cl)c1Cl |  |  |  | Toxic |
| Oc1c(Cl)c(OCC(F)(F)F)nc(C(Cl)(Cl)Cl)c1Cl | -0.2 days | 90 mg kg-1 dose-1 day-1 | 0 survivors/total |  |
| CCCCOc1c(Cl)c(OC)nc(C(Cl)(Cl)Cl)c1Cl | 20.5 days | 90 mg kg-1 dose-1 day-1 | 1 survivors/total |  |
| COc1nc(C(Cl)(Cl)Cl)c(Cl)c(OC)c1Cl [PENCLOMEDINE] | >49 days | 90 mg kg-1 dose-1 day-1 | 5 survivors/total |  |
| COc1c(Cl)c(OCC(F)(F)F)nc(C(Cl)(Cl)Cl)c1Cl | 1.2 days | 90 mg kg-1 dose-1 day-1 | 0 survivors/total |  |
| COc1nc(C(Cl)(Cl)Cl)c(Cl)c(OC(C)=O)c1Cl | >41 days | 90 mg kg-1 dose-1 day-1 | 5 survivors/total |  |
| COc1c(Cl)c(Cl)nc(C(Cl)(Cl)Cl)c1Cl | 4.3 days | 50 mg kg-1 dose-1 day-1 | 0 survivors/total |  |
| CC(=O)Oc1nc(C(Cl)(Cl)Cl)c(Cl)c(OC(C)=O)c1Cl | -0.5 days | 40 mg kg-1 dose-1 day-1 | 0 survivors/total |  |
| CCCOc1c(Cl)c(OC)nc(C(Cl)(Cl)Cl)c1Cl | 5.4 days | 60 mg kg-1 dose-1 day-1 | 0 survivors/total |  |
| CCCCOc1nc(C(Cl)(Cl)Cl)c(Cl)c(O)c1Cl | -0.9 days | 135 mg kg-1 dose-1 day-1 | 0 survivors/total |  |
| COc1nc(C(Cl)(Cl)Cl)c(Cl)c(Cl)c1Cl | -1.4 days | 135 mg kg-1 dose-1 day-1 | 0 survivors/total |  |
| CCOc1c(Cl)c(OC)nc(C(Cl)(Cl)Cl)c1Cl | >42.7 days | 90 mg kg-1 dose-1 day-1 | 5 survivors/total |  |
| FC(F)(F)COc1nc(C(Cl)(Cl)Cl)c(Cl)c(OCC(F)(F)F)c1Cl | 0.4 days | 135 mg kg-1 dose-1 day-1 | 0 survivors/total |  |
